Measured values: ChEMBL document CHEMBL3877293, “Synthesis and Antineoplastic Evaluation of Novel Unsymmetrical 1,3,4-Oxadiazoles” (J Med Chem, 2016)
Activity calls are given as the source filed them. No cut-off for these calls is given here.

Assays:
[1] = Cell cycle arrest in human NB-1 cells assessed as G2/M phase accumulation at 1 uM after 24 hrs by propidium iodide staining based flow cytometry (reference value: 21.2%); details: nb1, 24 h
[2] = Cell cycle arrest in human NCI-H1299 cells assessed as G1 phase accumulation at 1 uM after 24 hrs by propidium iodide staining based flow cytometry (reference value: 61.2 +/- 1.69%); format: functional
[3] = test system: MCF7; assay: Antiproliferative activity against human MCF7 cells at 0.5 uM after 72 hrs in presence of MRP1 inhibitor reversan by XTT assay relative to control; format: functional, cell-based
Procedure, shortened: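 Mcf7 cells treated after 24 h for 72 h at 37 °C, 5% CO2 with test compound at 0.5 μM alone or combined with harmine (1, 3, 5 μM) or reversan (5, 15, 25 μM). XTT was added for 4 h at 37 °C, absorbance read at 490 nm, and viability compared with control.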

[4] = Cell cycle arrest in human LAN1 cells assessed as G2/M phase accumulation at 1 uM after 24 hrs by propidium iodide staining based flow cytometry (reference value: 26.2 +/- 1.92%); format: functional
[5] = Cell cycle arrest in human A549 cells assessed as subG1 phase accumulation at 1 uM after 24 hrs by propidium iodide staining based flow cytometry relative to DMSO control; format: functional
[6] = Antiproliferative activity against human Kelly cells after 72 hrs by XTT assay; format: functional, cell-based
Procedure, shortened: (§1)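 Cells plated at 1500–2000 per well by doubling time, treated after 24 h with a concentration series in six triplicate wells, and incubated 72 h without a medium change. XTT reagent was then added for 4 h at 37 °C and absorbance read at 490 nm. IC50 is the concentration halving absorbance versus untreated cells. Experiments run in triplicate.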

[7] = Antiproliferative activity against human MRC5 cells after 72 hrs by XTT assay; format: cell-based; details: MRC5, 72 h; procedure, shortened: as §1
[8] = Cell cycle arrest in human MCF7 cells assessed as G2/M phase accumulation at 1 uM after 24 hrs by propidium iodide staining based flow cytometry (reference value: 24.2 +/- 1.62%); format: functional
[9] = test system: HeLa; assay: Induction of apoptosis in human HeLa cells assessed as live cells at 5 uM after 48 hrs by Annexin-V FITC/propidium iodide staining based flow cytometry (reference value: 91.1%); format: functional
[10] = Cell cycle arrest in human LAN1 cells assessed as S phase accumulation at 1 uM after 24 hrs by propidium iodide staining based flow cytometry (reference value: 23.5 +/- 1.32%); format: functional
[11] = test system: HeLa; assay: Selectivity ratio of IC50 for human MCF7 cells to IC50 for human HeLa cells; format: functional
Procedure, shortened: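 XTT viability: 1500–2000 cells/well plated by doubling time; compounds added after 24 h, then 72 h further culture without medium change. XTT reagent 4 h at 37 °C, absorbance read at 490 nm. IC50 is the concentration halving absorbance versus untreated cells; triplicate experiments. Ratio is MCF7 IC50 divided by IC50 in the named line.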

[12] = Induction of apoptosis in human NB-1 cells assessed as live cells at 5 uM after 72 hrs by Annexin-V FITC/propidium iodide staining based flow cytometry (reference value: 93.3%); format: cell-based, NB1; details: read-out: Activity
[13] = Cytotoxicity against human HeLa cells assessed as inhibition of colony formation at 0.03 uM after 2 weeks by crystal violet staining based assay relative to control; format: functional; details: 336 h
Procedure, shortened: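 HeLa seeded at 100-200 cells/well in six-well plates and treated with 0.3 or 0.03 μM compound (DMSO control). Medium with compound changed every 3 days for about two weeks, until control colonies were visible. Colonies fixed and stained with 6.0% glutaraldehyde/0.5% crystal violet for 30 min, then counted against control. Done in triplicate.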

[14] = Cell cycle arrest in human A549 cells assessed as G1 phase accumulation at 1 uM after 24 hrs by propidium iodide staining based flow cytometry (reference value: 65.4 +/- 1.84%); format: functional
[15] = Cell cycle arrest in human MCF7 cells assessed as G2/M phase accumulation at 1 uM treated for 24 hrs followed by compound washout measured after 24 hrs by propidium iodide staining based flow cytometry (reference value: 26.4%); format: functional
[16] = test system: A549; assay: Induction of apoptosis in human A549 cells assessed as early apoptotic cells at 5 uM after 72 hrs by Annexin-V FITC/propidium iodide staining based flow cytometry (reference value: 1.3%); format: functional
[17] = Induction of apoptosis in human NB1 hTERT cells assessed as necrotic cells at 5 uM after 72 hrs by Annexin-V FITC/propidium iodide staining based flow cytometry (reference value: 1.6%); format: functional
[18] = Cell cycle arrest in human NB-1 cells assessed as S phase accumulation at 1 uM after 72 hrs by propidium iodide staining based flow cytometry (reference value: 2.5%); details: nb1, 72 h
[19] = Cell cycle arrest in human A549 cells assessed as S phase accumulation at 1 uM after 24 hrs by propidium iodide staining based flow cytometry (reference value: 7.6 +/- 0.63%); format: functional
[20] = Cell cycle arrest in human NB1 hTERT cells assessed as G1 phase accumulation at 1 uM after 24 hrs by propidium iodide staining based flow cytometry (reference value: 52.3%); format: functional
[21] = Cell cycle arrest in human Kelly cells assessed as S phase accumulation at 1 uM after 24 hrs by propidium iodide staining based flow cytometry (reference value: 16.1 +/- 1.28%); format: functional
[22] = Cell cycle arrest in human SH-SY5Y cells assessed as subG1 phase accumulation at 1 uM after 24 hrs by propidium iodide staining based flow cytometry relative to DMSO control; format: functional

**Q.** What does the source list for Cc1[nH]c2c(c1-c1nnc(-c3ccccc3)o1)Cc1ccccc1-2?
**A.** Activity [1]: 23.8%; Activity [2]: 17.8%; Activity [3]: Active; Activity [4]: 82.6%; Activity [5]: 13.8%; IC50 [6]: 250 nM; IC50 [7]: 190 nM; Activity [8]: 59.5 to 78.1%; Activity [9]: 6%; Activity [10]: 5.6%; Ratio IC50 [11]: 28 - 34; viability at 72 h, 5 µM [12]: 86.6%; inhibition at 0.03 µM [13]: ≤ 50%; Activity [14]: 11.4%; Activity [15]: 31.7%; Activity [16]: 11%; Activity [17]: 2.1%; Activity [18]: 4.3%; Activity [19]: 9.5%; Activity [20]: 58.8%; Activity [21]: 9.7%; Activity [22]: 15.7%
